Results pooled from the literature.
Each line is one published result; the experiments were not run side by side. pIC50: −log10 of the molar value.
Cell line: HCT-116
Observed: cell growth or viability

Structure (SMILES)	test	setting	measurement	result
CC(C)CNC(=S)N/N=C/c1cccc2cc3ccccc3nc12	MTT	48 h	pIC50	< 4.30
Cc1cc2c(C(N)=O)cccc2n1-c1nc(NCc2ccccc2)c2c(n1)NC(C)CC2 (stereo not shown)	ATP luminescence	72 h	pIC50	6.05
O=c1cc(OCc2cc(-c3ccc(Cl)cc3Cl)no2)c2ccccc2o1	MTS	72 h	pIC50	< 4.00
Cc1cc2c(C(N)=O)cccc2n1-c1nc2c(c(NCc3cccc(O)c3)n1)CCCN2	ATP luminescence	72 h	pIC50	6.15
Cc1cccc([N+](=O)[O-])c1N=C1SCC(=O)N1c1nnc(-c2ccc(C(F)(F)F)cc2N=C2SCC(=O)N2c2c(C)cccc2[N+](=O)[O-])s1	MTT		pIC50	4.21
Cc1cccc(N=C2C(=O)N(Cc3cccc(Cl)c3)c3ccccc32)c1	MTT	48 h	pIC50	5.15
COc1cccc2c1C(=O)c1c(O)c3c(c(O)c1C2=O)C[C@@](O)(C(=O)CO)C[C@@H]3O[C@H]1C[C@H](N)[C@H](O)[C@H](C)O1		96 h	pIC50	8.42
CC(C)c1cccc(C(C)C)c1N=C1C(=O)N(Cc2ccc(Br)cc2)c2ccccc21	MTT	48 h	pIC50	4.43
O=C(C=Cc1cccs1)c1ccc(OCCOc2ccc(C(=O)C=Cc3cccs3)cc2)cc1	MTT	48 h	pIC50	4.74
FC(F)(F)c1ccc(-c2noc(-c3nn(Cc4ccc(Cl)cc4Cl)c4ccccc34)n2)cc1		48 h	pIC50	3.86
c1ccc2c(c1)ncn2Cn1cncn1	MTT	24 h	pIC50	3.99
CC1(P2(=O)CCCCC2)CCCCC1	MTT	72 h	pIC50	4.16
O=C1C(=Nc2ccc(Cl)cc2)c2ccccc2N1Cc1cccc(Cl)c1	MTT	48 h	pIC50	5.11
O=[N+]([O-])c1cc(Br)c(O)c(C=NNc2ccc(Br)cc2)c1	MTT	24 h	pIC50	4.81
Cc1cc2c(C(N)=O)cccc2n1-c1nc2c(c(NCc3ccccc3)n1)CCCN2	ATP luminescence	72 h	pIC50	6.15
Clc1ccc(-c2cc(CNc3cccc4cccnc34)on2)c(Cl)c1	MTS	72 h	pIC50	< 4.00
COc1cccc2c1C(=O)c1c(O)c3c(c(O)c1C2=O)C[C@@](O)(C(=O)CO)C[C@@H]3O[C@H]1C[C@H](N)[C@H](O)[C@H](C)O1	ATP luminescence	72 h	pIC50	6.01
c1ccc(Cc2nnc(-c3nn(Cc4ccccc4)c4ccccc34)o2)cc1		48 h	pIC50	4.82
O=C1CS/C(=N\c2ccc(F)cc2O)N1c1nnc(-c2ccc(C(F)(F)F)cc2/N=C2\SCC(=O)N2c2ccc(F)cc2O)s1	MTT		pIC50	4.76
CC(=O)c1nc2ccccc2n1Cc1cn([C@@H]2O[C@H](CO)[C@H](O)[C@H](O)[C@H]2O)nn1	LDH	48 h	pIC50	5.06
N#Cc1ccc(-c2cc(COc3cc(=O)oc4ccccc34)on2)cc1	MTS	72 h	pIC50	< 4.00
O=C1C(=Nc2ccccc2I)c2ccccc2N1Cc1ccc(Br)cc1	MTT	48 h	pIC50	5.88
O=[N+]([O-])c1ccc(O)c(C=NNc2ccc(Br)cc2)c1	MTT	24 h	pIC50	5.14
O=C1CS/C(=N\c2cc(C(F)(F)F)ccc2-c2nnc(N3C(=O)CS/C3=N\c3ccc(F)c(O)c3)s2)N1c1ccc(F)c(O)c1	MTT		pIC50	4.67
O=C(CSc1nc2ccccc2s1)N/N=C/c1ccc(OCC(=O)Nc2cccc([N+](=O)[O-])c2)cc1	MTS	72 h	pIC50	4.88
Cc1noc(-c2nn(Cc3ccc(Cl)cc3Cl)c3ccccc23)n1		48 h	pIC50	3.72
CC(C)c1ccc(/C=C2\N=C(SCc3ccccc3)N(c3ccccc3)C2=O)cc1	MTT		IC50	72.9 µg/mL
O=C1CS/C(=N\c2cc(C(F)(F)F)ccc2-c2nnc(N3C(=O)CS/C3=N\c3ccc(-c4ccccc4)cc3)s2)N1c1ccc(-c2ccccc2)cc1	MTT		pIC50	4.03

Structure (SMILES)	test	setting	measurement	result
COc1cccc2c1C(=O)c1c(O)c3c(c(O)c1C2=O)C[C@@](O)(C(=O)CO)C[C@@H]3O[C@H]1C[C@H](N)[C@H](O)[C@H](C)O1	MTT	24 h	pIC50	4.98
O=C1/C(=C/c2ccc([N+](=O)[O-])cc2[N+](=O)[O-])NC(=S)N1c1ccccc1	MTT		IC50	98.5 µg/mL
O=C1CS/C(=N\c2cc(C(F)(F)F)ccc2-c2nnc(N3C(=O)CS/C3=N\c3ccc(Cl)cc3)s2)N1c1ccc(Cl)cc1	MTT		pIC50	4.34
Cc1cc2c(C(N)=O)cccc2n1-c1nc2c(c(NCc3cccnc3)n1)CCCN2	ATP luminescence	72 h	pIC50	6.00
O=C(CSc1nc2ccccc2s1)N/N=C/c1ccc(OCC(=O)Nc2cccc(Cl)c2)cc1	MTS	72 h	pIC50	< 4.00
C#CCn1c(C2CC(c3ccc(F)cc3)=NN2C(C)=O)nc2ccccc21 (stereo not shown)	LDH	48 h	pIC50	5.16
CC1(P2(=O)CCCCC2)C=CCC=C1	MTT	72 h	pIC50	< 4.00
Fc1ccc(NC(=S)N/N=C/c2cccc3cc4ccccc4nc23)cc1	MTT	48 h	pIC50	< 4.30
FC(F)(F)c1ccc(-c2nnc(-c3nn(Cc4ccc(Cl)cc4Cl)c4ccccc34)o2)cc1		48 h	pIC50	3.49
Cc1cccc(N=C2C(=O)N(Cc3ccc(Br)cc3)c3ccccc32)c1	MTT	48 h	pIC50	5.09
COc1ccc(N(Cc2csc(-c3ccccc3)n2)C(=O)CCCCCC(=O)NO)cc1	MTT	72 h	pIC50	5.95
CCC(C(=O)N1C(=O)C(=Nc2ccc(Cl)cc2Br)c2ccccc21)c1ccccc1 (stereo not shown)	MTT	48 h	pIC50	4.51
O=C(C=Cc1ccc(OCCOc2ccc(C=CC(=O)c3cccs3)cc2)cc1)c1cccs1	MTT	48 h	pIC50	4.77
Cc1ccc(NC(=O)Cn2cc(COc3ncnc4[nH]cnc34)nn2)c(C)c1	MTT		pIC50	< 4.00
Cc1cc(NS(=O)(=O)c2ccc(NC(=O)/C(C#N)=C/c3ccc(N4CCCC4)cc3)cc2)no1	MTT	48 h	pIC50	4.01
Cc1cc(Cn2ccnc2)nn1C	MTT	24 h	pIC50	3.62
O=[N+]([O-])c1cc(I)c(O)c(C=NNc2ccccc2)c1	MTT	24 h	pIC50	5.20
c1ccc(-c2noc(-c3nn(Cc4ccncc4)c4ccccc34)n2)cc1		48 h	pIC50	4.32
CC(C)c1cccc(C(C)C)c1N=C1C(=O)Nc2ccccc21	MTT	48 h	pIC50	5.33
O=[N+]([O-])c1cc(I)c(O)c(C=NNc2ccc(Br)cc2)c1	MTT	24 h	pIC50	4.81
c1ccc(Cn2nc(-c3ncc(-c4ccccc4)s3)c3ccccc32)cc1		48 h	pIC50	4.30
FC(F)(F)c1cc(OCc2cc(-c3ccccn3)no2)c2ccccc2n1	MTS	72 h	pIC50	< 4.00
Cc1ccc(CN2C(=O)C(=Nc3cccc(C)c3)c3ccccc32)cc1	MTT	48 h	pIC50	6.41
FC(F)(F)c1cc(OCc2cc(-c3ccccc3)no2)c2ccccc2n1	MTS	72 h	pIC50	< 4.00
COc1cccc2c1C(=O)c1c(O)c3c(c(O)c1C2=O)C[C@@](O)(C(=O)CO)C[C@@H]3O[C@H]1C[C@H](N)[C@H](O)[C@H](C)O1	MTT		IC50	4.12 µg/mL
Cc1cc(NS(=O)(=O)c2ccc(NC(=O)/C(C#N)=C/c3ccncc3)cc2)no1	MTT	48 h	pIC50	3.73
O=c1cc(OCc2cc(-c3ccc(C(F)(F)F)cc3)no2)c2ccccc2o1	MTS	72 h	pIC50	< 4.00
